Published values pooled from the literature.
Compare with care: the assays were run in different laboratories.
Target: Inhibitor of nuclear factor kappa-B kinase subunit beta (IKBKB, Homo sapiens, UniProt O14920)
Sequence (O14920 1-756, as in one of the studies): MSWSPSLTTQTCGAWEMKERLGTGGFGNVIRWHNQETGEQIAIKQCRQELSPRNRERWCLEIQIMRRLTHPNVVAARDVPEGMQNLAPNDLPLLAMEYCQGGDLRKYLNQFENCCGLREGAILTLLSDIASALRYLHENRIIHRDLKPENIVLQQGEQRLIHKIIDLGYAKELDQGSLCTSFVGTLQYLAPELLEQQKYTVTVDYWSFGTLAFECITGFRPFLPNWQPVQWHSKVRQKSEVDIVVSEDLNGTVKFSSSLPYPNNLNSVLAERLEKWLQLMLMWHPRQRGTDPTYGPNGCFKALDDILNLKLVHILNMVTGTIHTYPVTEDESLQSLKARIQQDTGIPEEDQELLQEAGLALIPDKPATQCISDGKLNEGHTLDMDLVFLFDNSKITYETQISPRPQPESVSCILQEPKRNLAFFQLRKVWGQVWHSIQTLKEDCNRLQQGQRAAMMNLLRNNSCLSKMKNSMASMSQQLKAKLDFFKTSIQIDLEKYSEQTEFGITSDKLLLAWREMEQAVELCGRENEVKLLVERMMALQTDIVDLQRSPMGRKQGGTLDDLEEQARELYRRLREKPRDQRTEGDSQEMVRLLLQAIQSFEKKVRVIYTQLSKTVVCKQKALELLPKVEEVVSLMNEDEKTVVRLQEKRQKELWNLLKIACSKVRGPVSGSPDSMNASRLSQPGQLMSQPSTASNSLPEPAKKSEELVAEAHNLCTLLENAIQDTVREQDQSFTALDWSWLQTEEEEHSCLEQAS

| Compound | effect on | mode | method | concentration | quantity | value |
| --- | --- | --- | --- | --- | --- | --- |
| O=c1[nH]c2ccccc2n1C1CCN(Cc2ccc(-c3[nH]c4cc5ncnc5cc4nc3-c3ccccc3)cc2)CC1 | enzyme activity | – | – | 0.5 µM | remaining activity | 101% |
| C#Cc1n[nH]c2c(-c3cn([C@@H](C)c4ccccc4)c(=O)[nH]c3=O)cc(F)cc12 | enzyme activity | inhibitor | – | 0.1 µM | inhibition | -2.2% |
| Cn1cncc1[C@](O)(COc1ccc(C#N)cc1-c1ccc(OC(F)(F)F)cc1)c1ccc(C#N)cc1 | cell-free assay | – | competition with immobilised ligand | 1 µM | remaining binding | 87% |
| Cn1cc(-c2cc(F)cc(N3CCn4c(cc5c4CCCC5)C3=O)c2CO)cc(Nc2ccc(N3CCN(C4COC4)CC3)cn2)c1=O | enzyme activity | inhibitor | – | 0.1 µM | inhibition | 5% |
| N#CC1(c2ccccn2)CCN(Cc2cc(C(=O)O)c(=O)n3ccccc23)CC1 | cell-free assay | – | competition with immobilised ligand | 1 µM | remaining binding | 100% |
| Cc1nn(C)cc1-c1nc2c(N3CCN(Cc4ccc(Cl)cc4)CC3)c(Cl)cnc2[nH]1 | binding | – | competition with immobilised ligand | 1 µM | remaining binding | 100% |
| CC(C)(C)c1cc(C=C(C#N)C#N)cc(Br)c1O | enzyme activity | inhibitor | – | 0.5 µM | remaining activity | 95.7% |
| C#Cc1n[nH]c2c(-c3cn([C@@H](C)c4ccccn4)c(=O)[nH]c3=O)cc(F)cc12 | enzyme activity | inhibitor | – | 0.1 µM | inhibition | 0.8% |
| COc1ncccc1-c1cnn2ccc(N3CCN(C(=O)OC(C)C)CC3)nc12 | binding | – | competition with immobilised ligand | 1 µM | remaining binding | 61% |
| Nc1ncc(-c2nc(N3CCOCC3)nc(N3CCOCC3)n2)c(C(F)F)n1 | binding | – | competition with immobilised ligand | 10 µM | remaining binding | 77% |
